# Measured values pooled from the literature.
# Lines come from different studies, so protocols differ.
# Target: Serine/threonine-protein kinase Nek3 (NEK3, Homo sapiens, UniProt P51956)
# One construct used (P51956 1-506): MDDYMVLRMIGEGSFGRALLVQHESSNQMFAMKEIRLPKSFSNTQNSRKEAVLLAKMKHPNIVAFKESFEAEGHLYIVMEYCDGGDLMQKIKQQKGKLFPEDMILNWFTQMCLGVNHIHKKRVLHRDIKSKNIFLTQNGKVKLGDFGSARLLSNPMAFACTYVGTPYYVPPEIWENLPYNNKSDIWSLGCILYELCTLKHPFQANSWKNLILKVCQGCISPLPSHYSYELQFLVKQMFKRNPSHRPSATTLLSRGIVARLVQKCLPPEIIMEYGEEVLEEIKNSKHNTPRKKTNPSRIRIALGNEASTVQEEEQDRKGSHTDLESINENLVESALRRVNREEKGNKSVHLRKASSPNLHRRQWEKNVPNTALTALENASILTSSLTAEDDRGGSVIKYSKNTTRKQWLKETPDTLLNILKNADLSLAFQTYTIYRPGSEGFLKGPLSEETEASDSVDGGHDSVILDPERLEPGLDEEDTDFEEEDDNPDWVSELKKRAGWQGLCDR
Compound,observed,technique,tested at,remaining binding
COc1cnc(Nc2cccc(S(N)(=O)=O)c2)nc1N1CCN(c2ccccc2)CC1,binding,competition with immobilised ligand,1 µM,74%
COc1cc(-c2cn(C3CCc4ccccc4N(CC(F)(F)F)C3=O)nn2)ccc1-n1ccc(C)n1 (stereo not drawn),cell-free assay,competition with immobilised ligand,1 µM,100%
COc1cnc(Nc2cccc(S(N)(=O)=O)c2)nc1N1CCN(c2ccccc2)C(=O)C1,binding,competition with immobilised ligand,1 µM,30%
CN(C(=O)c1ccccc1)c1cc(N(C)c2ccc3c(c2)CCc2ccc(C(=O)NCCN4CCOCC4)cc2C3=O)ccc1F,cell-free assay,competition with immobilised ligand,1 µM,99%
CN(c1nccc(-c2cnn3ncccc23)n1)C1CC1,binding,,1 µM,87%
c1ccc(N2CCN(Cc3nc4ccccc4[nH]3)CC2)nc1,binding,competition with immobilised ligand,1 µM,100%
CC1CCCN1c1nccc(-c2cnn3ncccc23)n1 (stereo not drawn),binding,,1 µM,82%
N#CC1(c2ccccn2)CCN(Cc2cc(C(=O)N3CCCC3)c(=O)n3ccccc23)CC1,cell-free assay,competition with immobilised ligand,1 µM,83%
c1cncc(-c2cccc(Nc3nccc(NC4CCCCC4)n3)c2)c1,binding,competition with immobilised ligand,10 µM,56%
CCN1CCN(Cc2ccc(C(=O)Nc3ccc(C)c(Oc4ccc5c(c4)CC(=O)N5)c3)cc2C(F)(F)F)CC1,binding,competition with immobilised ligand,1 µM,100%
C[C@@H]1CCN(c2nccc(-c3cnn4ncccc34)n2)C1,binding,,1 µM,81%
O=C(O)[C@@H]1[C@@H](Cn2nnc3ccccc3c2=O)CC[C@H]1C(=O)c1ccc(OCCC2CCOCC2)cc1,cell-free assay,competition with immobilised ligand,1 µM,83%
CN(CCCC(F)(F)F)c1nccc(-c2cnn3ncccc23)n1,binding,,1 µM,100%
O=C(c1ccc(Nc2ncc(Cl)c(-c3cc4ccccc4s3)n2)cc1)N1CCC(N2CCCC2)CC1,binding,competition with immobilised ligand,1 µM,1.3%
O=C(NCC1CCOCC1)c1n[nH]cc1NC(=O)c1c(F)cccc1F,binding,competition with immobilised ligand,1 µM,66%
O=C(NCc1ncc(C(F)(F)F)cc1Cl)c1ccc2c(c1)C1(CCS(=O)(=O)CC1)[C@H](C1CC1)N2S(=O)(=O)c1ccc(F)cc1,cell-free assay,competition with immobilised ligand,1 µM,100%
O=C(c1ccc(Nc2nccc(-c3cc4ccccc4s3)n2)cc1)N1CCC(N2CCCC2)CC1,binding,competition with immobilised ligand,1 µM,5.4%
CN(C)c1nccc(-c2cnn3ncccc23)n1,binding,,1 µM,100%
Nc1ncc2c(n1)-c1c([nH]c3ccc(C#CC4CC4)cc13)CCCC2,binding,competition with immobilised ligand,1 µM,78%
N[C@H]1CCN(c2nccc(-c3cnn4ncccc34)n2)C1,binding,,1 µM,100%
Cc1cnc(Nc2ccc(C(=O)N3CCC(N4CCCC4)CC3)cc2)nc1-c1cc2ccccc2s1,binding,competition with immobilised ligand,1 µM,2.4%
